{"source": "PubChem BioAssay AID651651", "about": "(Broad Institute, 2012)", "note": "Active and inactive are the calls of the source.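 Rule for the calls: active = signal-lowering compounds whose fitted half-effect concentration is no more than twice the top tested dose; inconclusive = flat curve with 30 to 70% inhibition, or poor fit; inactive = the rest.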"}
{"assay": "quencher artefacts in RAD54 branch migration readout – biochemical, Cy5 label, cherry-picked samples, artefact control for RAD54 inhibitor project, dose response (AID 651651)", "details": "Cy5 DNA fluorescence quench counter-screen; series mostly up to 50 µM; activity change, negative = inhibition: at the top concentration", "in_short": "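Medium: 25 mM Tris pH 7.5, 3 mM MgCl2, 2 mM ATP. Material: human RAD54 enzyme. Quantity: RAD54 30 nM in enzyme mix. Technique: Cy5 fluorescence. Schedule: 60 min reaction at room temperature after substrate addition. Dosing: pinned compound dose series, 10 mM stock solutions.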"}
{"smiles": "Cc1ccc(S(=O)(=O)N(C)C[C@@H]2Oc3ccc(NC(=O)Nc4c(C)noc4C)cc3CC(=O)N([C@@H](C)CO)C[C@@H]2C)cc1", "activity change, negative = inhibition": "-11.8% (inactive)"}
{"smiles": "COc1ccc(CN(C)C[C@@H]2Oc3ccc(NC(=O)Nc4ccc(OC)cc4)cc3C(=O)N([C@@H](C)CO)C[C@H]2C)cc1", "activity change, negative = inhibition": "-9.24% (inactive)"}
{"smiles": "CO[C@@H]1CN(C)C(=O)c2ccc(NC(C)=O)cc2OC[C@@H](C)N(C(=O)c2ccccn2)C[C@H]1C", "activity change, negative = inhibition": "-8.93% [at 46 µM] (inactive)"}
{"smiles": "C[C@H]1CN([C@@H](C)CO)C(=O)c2cc(NS(=O)(=O)c3cccs3)ccc2O[C@@H]1CN(C)C(=O)Nc1cccc2ccccc12", "activity change, negative = inhibition": "-11% (inactive)"}
{"smiles": "C[C@H](NC(=O)C[C@H]1C[C@H]2c3cc(NC(=O)c4cccnc4)ccc3O[C@H]2[C@@H](CO)O1)c1ccccc1", "activity change, negative = inhibition": "-2.79% (inactive)"}
{"smiles": "Cc1noc(C)c1NC(=O)N(C)C[C@H]1Oc2c(NC(=O)Nc3ccc(C(F)(F)F)cc3)cccc2C(=O)N([C@@H](C)CO)C[C@H]1C", "activity change, negative = inhibition": "4.92% (inactive)"}
{"smiles": "COc1ccc(CN(C)C[C@@H]2Oc3ccc(NC(=O)Nc4ccc5c(c4)OCO5)cc3C(=O)N([C@@H](C)CO)C[C@H]2C)cc1", "activity change, negative = inhibition": "-2.31% (inactive)"}
{"smiles": "C[C@@H]1CN([C@@H](C)CO)C(=O)c2cc(C3=CCCC3)cnc2O[C@@H]1CN(C)C(=O)Nc1ccc(F)cc1", "activity change, negative = inhibition": "-6.79% (inactive)"}
{"smiles": "COc1ccc(CN(C)C[C@@H]2Oc3ccc(NC(=O)Nc4ccc(OC)cc4)cc3C(=O)N([C@H](C)CO)C[C@H]2C)cc1", "activity change, negative = inhibition": "-7.79% (inactive)"}
{"smiles": "C[C@@H]1CN([C@H](C)CO)C(=O)c2cc(NC(=O)Nc3ccc4c(c3)OCO4)ccc2O[C@H]1CN(C)C(=O)Nc1cccc2ccccc12", "activity change, negative = inhibition": "0.117% [at 46 µM] (inactive)"}
